Bioassay records (PubChem BioAssay)
A selection: hits, their analogues and other compounds. The true share with any hit is near 1.8%.
XBP1 UPR activ – activators of adaptive arm of unfolded protein response (XBP1) | CHO-XBP1 luciferase reporter, IRE1-XBP1 UPR activation, luminescence; percent of tunicamycin response, DMSO as zero | activation, % at 20 µM | hit rate 0.33% among 330,000 | AID 463104;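 active means versus positive control, 20 µM dose yields 30% or more activation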;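 further: 100% = tunicamycin at 10 µg/mL and 0% = DMSO only wells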
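Material: IRE1-XBP1 luciferase reporter CHO line / Quantity: one thousand reporter cells per well / Buffer or medium: F12 with 10% serum / Compound: 20 µM single concentration, DMSO 1% / Times: 6 h treatment, 37 °C / Detection: Steady-Glo luciferase glow luminescence, 10 min after reagent addition / Benchmarks: tunicamycin high, DMSO low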
UPR CHOP act – activators of apoptotic arm of unfolded protein response (CHOP); CHO-CHOP luciferase reporter, UPR activation, luminescence; percent of tunicamycin response over DMSO baseline; activation, % at 10 µM; hit rate 0.34% among 330,000;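 active means at 10 µM dose, activation of 40% or more, normalized to positive control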;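 further: 100% = tunicamycin at 10 µg/mL and 0% = DMSO alone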
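Assay system: CHO cells with stable CHOP pathway luciferase reporter; Buffer or medium: F12 plus 10% serum; Times: 16-18 h cell attachment, then 6 h compound exposure, 37 °C; Signal: luciferase luminescence; Read-out basis: percent activation relative to tunicamycin control; Control set: tunicamycin high control, DMSO low control.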
Jurkat NFkB inh – inhibitors of the PMA/ionomycin-induced NF-kB reporter in Jurkat cells | PMA/ionomycin-induced NF-kB luciferase reporter, luminescence | inhibition, % at 4 µM | hit rate 0.53% among 330,000 | AID 435003; in the data active means inhibition above about 50%
697 NFkB inh – lowers PMA/ionomycin-induced NF-kB signal in 697 B cells; 697 B-cell NF-kB luciferase reporter, 16 h; inhibition, % at 4 µM; hit rate 0.33% among 330,000; AID 435022; in the data active means inhibition above about 35%
CRFBP-R2 block – CRF-BP/CRF-R2 complex antagonism; HEK293 CRF-R2/CRF-BP, CRF-induced calcium fluorescence; inhibition, % at 11.8 µM; hit rate 0.59% among 350,000;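 active means inhibition of the ligand-induced calcium signal above about 50% at the single tested concentration, limit read from the data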
* = called active by the depositor; nt = no result shown.

SMILES	XBP1 UPR activ	UPR CHOP act	Jurkat NFkB inh	697 NFkB inh	CRFBP-R2 block
Cc1csc(CN(C)C(=O)C2CCC(=O)N(CCN(C)C)C2)n1 (centres undefined)	-2.7	-1.5	-5.8	2.9	13.3
Cc1c(C(=O)O)sc(S(=O)(=O)N2CCN(C(=O)Cc3ccc(Cl)cc3)CC2)c1C(=O)O	nt	nt	nt	nt	-6.7
Cc1cccc(C)c1OCC(O)Cn1nnc2ccccc21 (centres undefined)	-1.0	1.7	-7.6	-4.9	64.8*
COc1cc(C2c3c(c(C)c(C)oc3=O)Oc3c(C)c(C)oc(=O)c32)ccc1OS(=O)(=O)c1ccc(C)cc1	1.1	7.4	23.2	-5.5	-5.6
O=C1CC(c2ccc(O)c(O)c2)Oc2c1ccc(O)c2O (centres undefined)	1.1	2.6	-12.4	4.1	8.8
COc1ccc(OC)c(-c2csc(NC(=O)CN3C(=O)C4CCCCC4C3=O)n2)c1 (centres undefined)	-1.1	0.2	-9.2	-5.9	-0.1
Cc1ccc(NC(=O)c2ccc3c(c2)CCN3S(C)(=O)=O)c(C)c1	-0.7	-1.4	-9.3	-1.4	17.6
Fc1ccc(C2c3cccn3CCN2C(=S)Nc2cccc(F)c2)cc1 (centres undefined)	-6.1	-0.2	2.9	0.5	53.0*
CCOC(=O)c1cc(C#N)c(N2CCN(c3ccccn3)CC2)nc1-c1ccccc1	-3.3	0.7	-3.3	15.0	54.2*
Cc1nc(-c2c(C(F)(F)F)noc2-c2ccc(O)cc2O)cs1	-2.4	-0.8	14.1	-20.1	54.2*
COc1ccc(-c2c(C)nn3c(N4CCCCCC4)cc(C)nc23)cc1OC	0.5	2.3	4.1	-22.4	55.6*
COc1cc2c(cc1OC)C1Cc3ccc(OC)c(OC)c3CN1CC2 (centres undefined)	2.2	-0.4	-12.5	-11.2	10.0
Cc1noc(C)c1S(=O)(=O)N1CCC(C(=O)N2CCN(c3ccc(F)cc3)CC2)CC1	-2.9	0.5	6.0	13.9	60.4*
Cc1cccc(-n2c(SCC(=O)N3CC(=O)Nc4ccccc43)nc3ccccc3c2=O)c1C	-3.3	-1.7	8.2	19.9	55.4*
COc1ccc(/C=C/c2c(-c3ccc(OC)cc3)oc3ccc(-c4ccc(OC)cc4)cc23)cc1	0.4	-1.9	-3.3	14.8	-6.1
Cn1c(C(=O)NCCc2ccccc2)cc(=O)n(C)c1=O	-1.8	1.7	3.4	0.1	71.0*
Cc1c(-c2ccc(OCc3ccccc3)cc2)nc2ccccc2c1C(=O)O	1.2	0.5	4.7	-9.2	-12.2
O=C(O)CCNC(=O)OCC1c2ccccc2-c2ccccc21	2.7	0.6	-9.3	-14.7	59.7*
Cc1ccccc1-c1cc2nc(-c3ccc([N+](=O)[O-])cc3)cc(=O)n2[nH]1	0.8	-0.4	8.0	1.0	70.5*
c1cc2nncn2nc1N1CCCC1	-0.2	-1.2	-4.5	2.2	-18.4
CC(=O)N=c1sc(S(N)(=O)=O)nn1C	-10.5	-2.0	4.8	-22.8	110.9*
O=c1cc(CN2CCN(Cc3ccccc3)CC2)c2cc(O)ccc2o1	0.1	-0.8	6.8	-14.7	84.6*
CCN(CC)S(=O)(=O)c1ccc(Cl)c(NC(=O)c2cc(Cl)cc(Cl)c2)c1	3.2	8.0	0.3	19.9	53.0*
COc1ccc(-c2cc3ccccc3[nH]2)cc1	-0.7	7.8	-141.9	-148.2	59.7*
CCOC(=O)c1cc(C#N)c(Oc2ccccc2OC)nc1-c1ccccc1	-3.5	0.7	13.7	4.3	56.5*
SMILES	XBP1 UPR activ	UPR CHOP act	Jurkat NFkB inh	697 NFkB inh	CRFBP-R2 block
O=C(O)CCNC(=O)c1ccc(N=Nc2ccc(O)c(C(=O)O)c2)cc1	-5.4	0.8	3.8	20.3	nt
Cc1cccc(C(=O)N2CCCCCC2)c1	-3.1	0.3	1.2	23.0	-4.2
CCN(CC)C(=O)[C@H]1CC(CC(=O)NCC23CC4CC(CC(C4)C2)C3)C(=O)N2CCc3c([nH]c4ccccc34)[C@]12C (some centres undefined)	19.5	5.8	8.1	15.2	-3.5
COc1ccc(C#Cc2c(-c3ccccc3)n(-c3ccccc3)c3ccc(CO)cc23)cc1	3.3	1.7	2.4	-6.4	117.8*
Cc1csc(=O)n1CCC(=O)OC(C)C(=O)NCc1ccccc1 (centres undefined)	0.1	0.1	15.5	-7.5	10.6
Cc1nn(C2CCS(=O)(=O)C2)c(C)c1CN(C)C(=O)c1cccc(Cl)c1 (centres undefined)	-0.7	1.7	-6.4	-0.1	-1.9
CC1(C)Cc2c(cnn2-c2ccccc2)C(NC(=O)c2ccc[n+]([O-])c2)C1 (centres undefined)	-8.7	-0.1	-5.0	-10.6	-5.6
